Assay results as given in ChEMBL document CHEMBL1138178, “Identification of novel parasitic cysteine protease inhibitors by use of virtual screening. 2. The available chemical directory” (J Med Chem, 2006).
Where a SMILES comes first, the peptide text is derived from it. The star is where a group is joined. Cbz = O=C(OCc1ccccc1)*; OBn = c1ccc(CO*)cc1

Experiments:
Vero [1] = assay: Cytotoxicity against Vero cells up to 50 uM; type: functional, cell-based, Chlorocebus sabaeus
Procedure, shortened: (§1)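 VERO monkey kidney fibroblast cells tested simultaneously with antileishmanial screen; cytotoxicity read by neutral red assay; IC50 computed from growth inhibition curve.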

Plasmodium falciparum [2] = assay: Antimalarial activity against Plasmodium falciparum W2 up to 20 uM; type: functional, organism-based
Procedure, shortened: (§2)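 Sorbitol-synchronized chloroquine-resistant W2 P. falciparum at 1% parasitemia, 2% hematocrit, RPMI-1640 with 10% human serum, 3% O2/6% CO2/91% N2; compounds from DMSO (max 0.1%) for 48 h; fixed in 1% formaldehyde 48 h, stained with 1 nM YOYO-1 in 0.1% Triton X-100; parasitemia by flow cytometry; IC50 from percent control parasitemia versus concentration.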

Leishmania donovani = assay: Antileishmanial activity against Leishmania donovani promastigotes; type: functional, organism-based
Cysteine protease = biological target: T1, Cysteine protease (Leishmania donovani, UniProt Q95WR6); assay: Inhibition of Leishmania donovani cysteine protease
T1 sequence (Q95WR6 whole entry): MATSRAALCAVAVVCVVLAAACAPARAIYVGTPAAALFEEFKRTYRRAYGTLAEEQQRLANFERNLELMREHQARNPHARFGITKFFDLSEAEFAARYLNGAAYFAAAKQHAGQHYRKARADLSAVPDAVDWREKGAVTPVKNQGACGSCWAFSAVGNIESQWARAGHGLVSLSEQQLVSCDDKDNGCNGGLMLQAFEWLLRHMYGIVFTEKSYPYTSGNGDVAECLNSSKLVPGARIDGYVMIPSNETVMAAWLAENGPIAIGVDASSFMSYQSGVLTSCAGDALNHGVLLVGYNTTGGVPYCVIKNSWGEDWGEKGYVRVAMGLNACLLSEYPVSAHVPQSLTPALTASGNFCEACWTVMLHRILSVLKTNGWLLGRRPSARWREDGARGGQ
Procedure, shortened: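 Major cysteine protease purified from L. donovani promastigotes on Con A Sepharose; buffer 100 mM sodium acetate pH 5.5, 10 mM DTT, 0.1% Triton X-100, 1 mM EDTA; enzyme preincubated with compounds (DMSO stock) 10 min at 37 °C; Z-Phe-Arg-AMC at 10 µM final; 30 min at 37 °C; released AMC read fluorometrically.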

[3] = biological target: T2, Cysteine protease falcipain-3 (Plasmodium falciparum, UniProt Q9NBA7); assay: Inhibition of falcipain3
T2 sequence (Q9NBA7 whole entry): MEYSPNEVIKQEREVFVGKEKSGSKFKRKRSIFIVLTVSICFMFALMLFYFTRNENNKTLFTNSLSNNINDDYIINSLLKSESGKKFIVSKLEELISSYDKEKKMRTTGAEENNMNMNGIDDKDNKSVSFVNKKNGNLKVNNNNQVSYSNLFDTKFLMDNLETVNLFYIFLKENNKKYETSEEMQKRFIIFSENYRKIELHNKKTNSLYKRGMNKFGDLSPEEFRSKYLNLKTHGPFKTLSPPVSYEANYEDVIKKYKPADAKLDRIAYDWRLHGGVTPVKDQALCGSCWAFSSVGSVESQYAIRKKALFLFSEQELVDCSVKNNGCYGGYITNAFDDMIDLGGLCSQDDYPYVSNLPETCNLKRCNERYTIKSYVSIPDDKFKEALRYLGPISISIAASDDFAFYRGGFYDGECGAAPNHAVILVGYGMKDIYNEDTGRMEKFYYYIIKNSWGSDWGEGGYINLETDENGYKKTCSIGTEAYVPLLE

Falcipain 2 = biological target: T3, Falcipain 2 (Plasmodium falciparum, UniProt Q9N6S8); assay: Inhibition of falcipain2
T3 sequence (Q9N6S8 whole entry): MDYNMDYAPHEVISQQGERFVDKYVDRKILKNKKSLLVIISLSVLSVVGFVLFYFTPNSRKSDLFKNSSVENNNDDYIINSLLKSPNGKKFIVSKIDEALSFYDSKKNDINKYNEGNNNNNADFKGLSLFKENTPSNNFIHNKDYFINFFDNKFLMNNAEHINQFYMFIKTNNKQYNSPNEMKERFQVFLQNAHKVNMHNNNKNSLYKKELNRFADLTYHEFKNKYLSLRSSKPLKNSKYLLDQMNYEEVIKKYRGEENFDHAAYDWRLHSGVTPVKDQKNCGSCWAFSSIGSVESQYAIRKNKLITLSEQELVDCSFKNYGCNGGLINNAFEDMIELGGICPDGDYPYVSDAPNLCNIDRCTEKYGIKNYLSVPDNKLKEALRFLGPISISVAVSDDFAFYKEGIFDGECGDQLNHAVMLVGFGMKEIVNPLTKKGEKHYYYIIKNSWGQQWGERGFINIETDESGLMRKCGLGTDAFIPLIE

Vero [4] = assay: Cytotoxicity against Vero cells; type: functional, cell-based; details: Chlorocebus sabaeus; procedure, shortened: as §1
Plasmodium falciparum [5] = assay: Antimalarial activity against Plasmodium falciparum W2; type: functional, organism-based; procedure, shortened: as §2
[6] = Leishmania donovani, read-out: IC50

CCOC(=O)C1CCN(S(=O)(=O)c2ccc(CNC(=O)c3ccccc3)s2)CC1
IC50 (Vero [1]): Non-toxic | IC50 (Plasmodium falciparum [2]): Not Active | IC50 (Leishmania donovani; [6]): 50.4 µM

O=C(CSc1nc2ccccc2o1)NCCSCc1ccco1
IC50 (Cysteine protease): 43 µM

N=C(CS(=O)(=O)Cc1ccc(F)cc1)NOC(=O)c1cccs1
IC50 [3]: > 50 µM | IC50 (Falcipain 2): 50 µM

Cc1nc(NCCCn2ccnc2)cc(-c2cncc(-c3ccc(F)cc3)c2)n1
IC50 (Vero [4]): 41.2 µM | IC50 (Plasmodium falciparum [5]): 2.6 µM | IC90 (Leishmania donovani; Leishmania donovani): 85 µM | IC50 (Leishmania donovani; [6]): 41.2 µM

c1ccc(-c2nc(NCCCn3ccnc3)cc(-c3cccnc3)n2)cc1
IC50 (Vero [4]): 40.7 µM | IC50 (Plasmodium falciparum [5]): 0.94 µM | IC90 (Leishmania donovani; Leishmania donovani): 56.1 µM | IC50 (Leishmania donovani; [6]): 12.6 µM

O=C(CNC(=O)OCc1ccccc1)N[C@@H](Cc1ccccc1)C(=O)OCc1ccccc1 (Cbz-Gly-Phe-OBn)
IC50 (Cysteine protease): 31.4 µM

COc1ccc(-c2ccnc(SCC(=O)NCCSCc3ccco3)n2)cc1
IC50 (Vero [1]): Non-toxic | IC50 (Plasmodium falciparum [2]): Not Active | IC50 (Leishmania donovani; [6]): 79.4 µM

O=C(CS(=O)(=O)c1ccc(Cl)cc1)NCCS(=O)(=O)c1ccccc1
IC50 (Cysteine protease): 24.9 µM

Cc1nc(C)nc(N(CCS(=O)(=O)c2ccccc2)CCS(=O)(=O)c2ccccc2)n1
IC50 [3]: > 50 µM | IC50 (Falcipain 2): 13.2 µM

COC(=O)c1ccsc1NC(=O)CN1CCN(S(=O)(=O)c2ccc(Cl)cc2)CC1
IC50 [3]: 49.2 µM | IC50 (Falcipain 2): 14.3 µM

O=S(=O)(Cc1ccc(Cl)cc1)Cc1nc(-c2ccsc2)no1
IC50 [3]: 56.6 µM | IC50 (Falcipain 2): 47.8 µM

Cn1c(CSCC(=O)Nc2ccccc2)nnc1SCC(=O)Nc1cccc(Cl)c1
IC50 (Plasmodium falciparum [5]): 16.6 µM | IC50 (Vero [1]): Non-toxic | IC50 (Leishmania donovani): Not Active

Cc1ccc(S(=O)(=O)NC(=O)NCC2CCN(S(=O)(=O)c3ccccc3)CC2)cc1
IC50 [3]: 34 µM | IC50 (Falcipain 2): 19 µM

O=C(COCC(=O)N/N=C/CCc1ccccc1)N/N=C/CCc1ccccc1
IC50 (Plasmodium falciparum [5]): 3.9 µM | IC50 (Vero [1]): Non-toxic | IC50 (Leishmania donovani): Not Active

COc1ccc(-c2cncc(-c3cc(NCCCn4ccnc4)nc(C)n3)c2)cc1
IC50 (Plasmodium falciparum [5]): 2.8 µM

Cn1c(O)c(/N=N/C(=O)CCCCC(=O)/N=N/c2c(O)n(C)c3ccccc23)c2ccccc21
IC50 [3]: > 50 µM | IC50 (Falcipain 2): 6.5 µM

CCCc1cc(O)nc(SCC(=O)NCCSCc2ccco2)n1
IC50 [3]: > 50 µM | IC50 (Falcipain 2): 4.6 µM

CCOC(=O)c1c2cc(OCC(=O)NCc3ccco3)ccc2n2ccccc12
IC50 [3]: 31.2 µM | IC50 (Plasmodium falciparum [5]): 9.5 µM | IC50 (Falcipain 2): 13.8 µM

O=C(CSCc1c(F)cccc1Cl)NCCSCc1ccco1
IC50 (Plasmodium falciparum [5]): > 2.5 µM | IC50 (Vero [1]): Non-toxic | IC50 (Leishmania donovani; [6]): 107 µM

Cc1ccc(S(=O)(=O)N(C)C)cc1NS(=O)(=O)c1ccc(-c2ccon2)s1
IC50 [3]: > 50 µM | IC50 (Falcipain 2): 2.9 µM

Cc1cccc(NC(=O)Cn2c(O)c(/N=N/C(=O)C(=O)NCc3ccccc3)c3ccccc32)c1
IC50 [3]: > 50 µM | IC50 (Falcipain 2): 1.6 µM

CSc1cc(CSc2ccc(Cl)cc2)nc(-c2ccccn2)n1
IC50 (Plasmodium falciparum [5]): 20 µM | IC50 (Vero [1]): Non-toxic | IC90 (Leishmania donovani; Leishmania donovani): 106 µM | IC50 (Leishmania donovani; [6]): 50 µM

Brc1cncc(-c2cc(NCCCn3ccnc3)nc(-c3ccccc3)n2)c1
IC50 (Vero [4]): 32.2 µM | IC50 (Plasmodium falciparum [5]): 0.44 µM | IC90 (Leishmania donovani; Leishmania donovani): 15.4 µM | IC50 (Leishmania donovani; [6]): 7.8 µM

CC(C)C[C@H](NC(=O)[C@H]1O[C@@H]1C(=O)O)C(=O)NCCCCN=C(N)N [E-64]
IC50 [3]: 0.075 µM

O=S(=O)(NCCSCc1ccco1)c1cc(S(=O)(=O)c2ccccc2)cs1
IC50 (Vero [1]): Non-toxic | IC50 (Plasmodium falciparum [2]): Not Active | IC50 (Leishmania donovani; [6]): 54.1 µM

C[C@@H]1[C@H](O)[C@@H](C)/C=C/C=C/C=C/C=C/C=C/C=C/C=C/[C@H](O[C@@H]2O[C@H](C)[C@@H](O)[C@H](N)[C@@H]2O)C[C@@H]2O[C@](O)(C[C@@H](O)C[C@@H](O)[C@H](O)CC[C@@H](O)C[C@@H](O)CC(=O)O[C@H]1C)C[C@H](O)[C@H]2C(=O)O [AMPHOTERICIN B]
IC90 (Leishmania donovani; Leishmania donovani): 0.3 µM | IC50 (Leishmania donovani; [6]): 0.04 µM

CC(=O)N[C@@H](CC(C)C)C(=O)N[C@@H](CC(C)C)C(=O)N[C@H](C=O)CCCNC(=N)N [LEUPEPTIN]
IC50 (Cysteine protease): 0.01 µM

O=S(=O)(NCc1ccco1)c1ccc2c(c1)Cc1cc(S(=O)(=O)NCc3ccco3)ccc1-2
IC50 [3]: 11.4 µM | IC50 (Falcipain 2): 1.4 µM

COc1ccc(-c2cncc(-c3cc(NCc4ccco4)nc(C)n3)c2)cc1
IC50 (Plasmodium falciparum [5]): 11.5 µM | IC50 (Vero [1]): Non-toxic | IC50 (Leishmania donovani): Not Active

N=C(N)c1ccc(OCCCCCOc2ccc(C(=N)N)cc2)cc1 [PENTAMIDINE]
IC90 (Leishmania donovani; Leishmania donovani): 8.3 µM | IC50 (Leishmania donovani; [6]): 2.5 µM

Cc1csc(Cn2nc(CC(=O)N/N=C/c3ccccc3)c3ccccc3c2=O)n1
IC50 [3]: > 50 µM | IC50 (Falcipain 2): 54.3 µM

O=C(Cn1nnc(-c2ccccc2)n1)NNC=NOCc1c(F)cccc1Cl
IC50 [3]: 38.5 µM | IC50 (Falcipain 2): 10.8 µM

c1ccc(-c2nc(NCCCn3ccnc3)cc(-c3ccncc3)n2)cc1
IC50 (Plasmodium falciparum [5]): 0.13 µM | IC50 (Vero [1]): Non-toxic | IC90 (Leishmania donovani; Leishmania donovani): 98.2 µM | IC50 (Leishmania donovani; [6]): 50.5 µM

O=C(CCSSCCC(=O)NCc1ccccc1)NCc1ccccc1
IC50 [3]: 18.8 µM | IC50 (Falcipain 2): 15.3 µM

Cn1c(CSc2ccnc3cc(Cl)ccc23)nnc1SCC(=O)N1CCOCC1
IC50 (Plasmodium falciparum [5]): 20 µM | IC50 (Vero [1]): Non-toxic | IC50 (Leishmania donovani): Not Active

O=C(N[C@@H](COCc1ccccc1)C(=O)ON1C(=O)CCC1=O)OCc1ccccc1
IC50 (Cysteine protease): 23.5 µM

C[C@@H](C(=O)NCCS(=O)(=O)c1ccc(Br)cc1)S(=O)(=O)c1ccccc1
IC50 (Vero [4]): 48.4 µM | IC50 (Plasmodium falciparum [5]): 9.5 µM | IC50 (Leishmania donovani): Not Active

O=S(=O)(c1ccc(-c2ccc(S(=O)(=O)N3CCOCC3)s2)s1)N1CCOCC1
IC50 [3]: 37.7 µM | IC50 (Falcipain 2): 5.4 µM

C[C@@H]1CC[C@H]2[C@@H](C)C(=O)O[C@@H]3O[C@@]4(C)CC[C@@H]1[C@]32OO4 [ARTEMISININ]
IC50 (Plasmodium falciparum [5]): 0.008 µM

O=S(=O)(c1ccc2c(c1)C(=NO)c1cc(S(=O)(=O)N3CCOCC3)ccc1-2)N1CCOCC1
IC50 (Plasmodium falciparum [5]): 6 µM | IC50 (Vero [1]): Non-toxic | IC90 (Leishmania donovani; Leishmania donovani): 81 µM | IC50 (Leishmania donovani; [6]): 52.7 µM

CCCS(=O)(=O)c1cscc1NC(=O)CSCCS(=O)(=O)c1ccc(Cl)cc1
IC50 [3]: > 50 µM | IC50 (Falcipain 2): 3.4 µM

O=C(CSc1nnc(O)n1Cc1ccco1)c1ccc2c(c1)OCCO2
IC50 [3]: > 50 µM | IC50 (Falcipain 2): 52.3 µM

COC(=O)c1sccc1NC(=O)CC(=O)Nc1ccsc1C(=O)OC
IC50 [3]: > 50 µM | IC50 (Falcipain 2): 10.4 µM

O=C(NCc1ccncc1)c1ccc(-c2cnn(Cc3ccccc3)c2)nc1
IC50 (Plasmodium falciparum [5]): 20 µM

COC(=O)c1sccc1NC(=O)CSCc1ccc(Cl)cc1
IC50 (Vero [1]): Non-toxic | IC50 (Plasmodium falciparum [2]): Not Active | IC50 (Leishmania donovani; [6]): 45 µM

Cn1c(CSCC(=O)Nc2ccccc2)nnc1SCC(=O)Nc1ccccc1
IC50 (Plasmodium falciparum [5]): 20 µM | IC50 (Vero [1]): Non-toxic | IC50 (Leishmania donovani): Not Active
